From ChEMBL document CHEMBL1157101, “A series of alpha-heterocyclic carboxaldehyde thiosemicarbazones inhibit topoisomerase IIalpha catalytic activity” (J Med Chem, 2010)
Structures can show the parent of a compound that is named as a salt. Active and inactive are the calls of the source. The rule behind the calls is not given here.

Legend:
SGC-7901 = assay: Antiproliferative activity against human SGC7901 cells after 72 hrs by sulforhodamine B assay; format: functional, cell-based; conditions: SGC-7901, 72 h
Outline: (§1)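 Cells seeded and exposed in triplicate to graded compound concentrations for 72 h. Suspension cells read by MTT conversion to coloured product; adherent cells read by sulforhodamine B. IC50 (50% growth inhibition versus untreated control) derived by the Logit method.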

HL-60 = assay: Antiproliferative activity against human HL60 cells after 72 hrs by sulforhodamine B assay; format: functional, cell-based; conditions: HL-60, 72 h, in the assay text read “MTT assay” for “sulforhodamine B assay”; outline: as §1
HeLa = assay: Antiproliferative activity against human HeLa cells after 72 hrs by sulforhodamine B assay; format: functional, cell-based; outline: as §1
HT-29 = assay: Antiproliferative activity against human HT-29 cells after 72 hrs by sulforhodamine B assay; format: functional, cell-based; conditions: HT-29, 72 h; outline: as §1
CCRF S-180 = assay: Antitumor activity against mouse S180 cells transplanted in Kunming mouse assessed as inhibition of tumor growth at 50 mg/kg/day, iv for 2 days; format: functional; conditions: CCRF S-180, 48 h
Outline: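 Female Kunming mice, 7 weeks old, 18-22 g, were inoculated sc in the right armpit with S-180 sarcoma. Dosing started the next day: the drug iv, vehicle controls normal saline. After treatment, mice were killed, and solid tumors were excised and weighed. Inhibitory rate (%) = (mean control tumor weight − mean treated tumor weight)/mean control tumor weight × 100.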

Mus musculus = assay: Toxicity in Kunming mouse bearing mouse S180 cells assessed as change in body weight at 50 mg/kg/day, ip for 2 days (reference value: 18.1 g); format: organism-based, CCRF S-180; design: route intraperitoneal; conditions: in vivo, 48 h
[1] = Antiproliferative activity against human MCF7/ADR cells after 72 hrs by sulforhodamine B assay; format: functional, cell-based; conditions: NCI/ADR-RES; outline: as §1
[2] = Antiproliferative activity against human K562/A02 cells after 72 hrs by sulforhodamine B assay; format: functional, cell-based; conditions: K562/A02, 72 h, in the assay text read “MTT assay” for “sulforhodamine B assay”; outline: as §1
KB = assay: Antiproliferative activity against human KB cells after 72 hrs by sulforhodamine B assay; format: functional, cell-based; outline: as §1
[3] = Antiproliferative activity against human KB/VCR cells after 72 hrs by sulforhodamine B assay; format: functional, cell-based; outline: as §1
[4] = molecular target: DNA topoisomerase 2-alpha (Homo sapiens, UniProt P11388); assay: Inhibition of human topoisomerase 2 alpha-mediated decatenation of kDNA at 100 uM after 15 mins
Sequence of DNA topoisomerase 2-alpha (P11388 whole entry): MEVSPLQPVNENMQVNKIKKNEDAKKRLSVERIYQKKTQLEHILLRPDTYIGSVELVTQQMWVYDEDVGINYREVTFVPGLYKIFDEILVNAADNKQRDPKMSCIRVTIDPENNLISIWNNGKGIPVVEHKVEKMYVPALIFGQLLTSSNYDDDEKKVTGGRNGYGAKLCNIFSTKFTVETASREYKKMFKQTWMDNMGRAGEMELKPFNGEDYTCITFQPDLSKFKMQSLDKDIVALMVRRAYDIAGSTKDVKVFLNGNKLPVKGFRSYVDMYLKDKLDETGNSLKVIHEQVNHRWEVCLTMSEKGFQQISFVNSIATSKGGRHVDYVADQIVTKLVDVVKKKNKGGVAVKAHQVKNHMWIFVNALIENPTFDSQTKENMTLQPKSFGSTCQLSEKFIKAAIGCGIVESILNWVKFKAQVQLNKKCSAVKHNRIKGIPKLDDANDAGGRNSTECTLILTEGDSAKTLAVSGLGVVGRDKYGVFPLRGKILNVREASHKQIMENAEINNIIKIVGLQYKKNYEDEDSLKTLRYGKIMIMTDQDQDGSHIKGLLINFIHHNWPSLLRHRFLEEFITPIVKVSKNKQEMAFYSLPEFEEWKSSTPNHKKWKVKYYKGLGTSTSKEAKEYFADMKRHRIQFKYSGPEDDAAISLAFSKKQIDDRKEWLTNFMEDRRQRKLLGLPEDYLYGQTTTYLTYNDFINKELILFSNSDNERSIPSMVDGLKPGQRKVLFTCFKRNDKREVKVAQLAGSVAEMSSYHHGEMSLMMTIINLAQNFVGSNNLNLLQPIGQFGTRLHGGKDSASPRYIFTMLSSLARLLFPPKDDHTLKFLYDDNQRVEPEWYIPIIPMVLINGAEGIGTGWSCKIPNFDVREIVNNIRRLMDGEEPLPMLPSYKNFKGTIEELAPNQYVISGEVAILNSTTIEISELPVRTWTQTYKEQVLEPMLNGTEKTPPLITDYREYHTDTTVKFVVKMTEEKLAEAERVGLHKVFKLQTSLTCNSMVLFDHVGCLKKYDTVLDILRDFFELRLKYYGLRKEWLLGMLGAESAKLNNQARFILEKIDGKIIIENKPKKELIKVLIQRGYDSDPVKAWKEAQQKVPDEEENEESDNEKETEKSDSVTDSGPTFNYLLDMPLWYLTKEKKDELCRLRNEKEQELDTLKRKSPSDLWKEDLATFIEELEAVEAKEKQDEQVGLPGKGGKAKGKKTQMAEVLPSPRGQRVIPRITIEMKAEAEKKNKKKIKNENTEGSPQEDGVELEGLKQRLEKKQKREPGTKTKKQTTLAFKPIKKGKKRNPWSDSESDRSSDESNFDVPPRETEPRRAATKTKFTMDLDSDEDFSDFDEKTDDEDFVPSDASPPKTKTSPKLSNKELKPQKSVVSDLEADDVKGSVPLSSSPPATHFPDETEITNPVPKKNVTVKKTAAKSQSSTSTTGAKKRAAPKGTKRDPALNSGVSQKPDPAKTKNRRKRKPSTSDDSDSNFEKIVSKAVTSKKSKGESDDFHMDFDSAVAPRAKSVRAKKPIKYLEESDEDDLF

| Compound | IC50 (SGC-7901) | IC50 (HL-60) | IC50 (HeLa) | IC50 (HT-29) | inhibition in vivo at 50 mg/kg/day (CCRF S-180) | Activity (Mus musculus) | IC50 [1] | IC50 [2] | IC50 (KB) | IC50 [3] | inhibition (active/not active) [4] |
| --- | --- | --- | --- | --- | --- | --- | --- | --- | --- | --- | --- |
| COc1ccccc1NC(=S)N/N=C/c1ccc2ccccc2n1 | > 100 µM | 91.7 µM | > 100 µM | > 100 µM | – | – | – | – | – | – | – |
| O=c1[nH]cc(F)c(=O)[nH]1 [FLUOROURACIL] | – | – | – | – | 80.7% | 27.5 g | – | – | – | – | – |
| S=C(N/N=C/c1ccc2ccccc2n1)Nc1ccc(Cl)cc1 | 87.6 µM | > 100 µM | > 100 µM | 97.2 µM | – | – | – | – | – | – | – |
| COc1cccc2c1C(=O)c1c(O)c3c(c(O)c1C2=O)C[C@@](O)(C(=O)CO)C[C@@H]3O[C@H]1C[C@H](N)[C@H](O)[C@H](C)O1 [DOXORUBICIN HYDROCHLORIDE] | – | – | – | – | – | – | 44.9 µM | 23.8 µM | – | – | – |
| S=C(N/N=C/c1ccc2ccccc2n1)Nc1ccc(Br)cc1 | 69.4 µM | 27.5 µM | 56.8 µM | 54.4 µM | – | – | – | – | – | – | – |
| CC[C@]1(O)C[C@H]2CN(CCc3c([nH]c4ccccc34)[C@@](C(=O)OC)(c3cc4c(cc3OC)N(C=O)[C@H]3[C@@](O)(C(=O)OC)[C@H](OC(C)=O)[C@]5(CC)C=CCN6CC[C@]43[C@@H]65)C2)C1 [VINCRISTINE] | – | – | – | – | – | – | – | – | 0.01 µM | 0.84 µM | – |
| Fc1ccc(NC(=S)N/N=C/c2ccc3ccccc3n2)cc1 | 32.3 µM | 17 µM | 33.2 µM | 28.5 µM | – | – | – | – | – | – | – |
| Cc1ccc(NC(=S)N/N=C/c2ccc3ccccc3n2)cc1 | 92.9 µM | 78.3 µM | 86 µM | 85.5 µM | – | – | – | – | – | – | – |
| CN(C)C(=S)N/N=C/c1nc2ccccc2s1 | 0.83 µM | 3.68 µM | 2.1 µM | 0.25 µM | – | – | – | – | – | – | Active |
| CN(C)C(=S)N/N=C/c1cnc2ccccc2n1 | 0.17 µM | 0.09 µM | 0.75 µM | 0.45 µM | – | – | – | – | – | – | Active |
| COc1ccc(C)cc1NC(=S)N/N=C/c1ccc2ccccc2n1 | > 100 µM | > 100 µM | > 100 µM | > 100 µM | – | – | – | – | – | – | – |
| COc1cccc(NC(=S)N/N=C/c2ccc3ccccc3n2)c1 | 79.4 µM | 71.2 µM | 74.5 µM | 82.4 µM | – | – | – | – | – | – | – |
| N#Cc1ccc(NC(=S)N/N=C/c2ccc3ccccc3n2)cc1 | 23.7 µM | 4.66 µM | 20 µM | 15.6 µM | – | – | – | – | – | – | – |
| FC(F)(F)c1ccccc1NC(=S)N/N=C/c1ccc2ccccc2n1 | 20.7 µM | 13.2 µM | 18.8 µM | 18.1 µM | – | – | – | – | – | – | – |
| CN(C)C(=S)N/N=C/c1cc2cccnc2s1 | 21.4 µM | > 100 µM | 48.4 µM | 13.4 µM | – | – | – | – | – | – | Active |
| NC(=S)N/N=C/c1ccc2cccnc2n1 | > 100 µM | > 100 µM | > 100 µM | 12.8 µM | – | – | – | – | – | – | inactive |
| NC(=S)N/N=C/c1cnc2ccccc2n1 | > 100 µM | > 100 µM | > 100 µM | > 100 µM | – | – | – | – | – | – | – |
| NC(=S)N/N=C/c1nc2ccccc2s1 | > 100 µM | > 100 µM | 5.35 µM | > 100 µM | – | – | – | – | – | – | inactive |
| Cc1ccc(NC(=O)N/N=C/c2ccc3ccccc3n2)cc1 | > 100 µM | > 100 µM | > 100 µM | > 100 µM | – | – | – | – | – | – | – |
